Test results reported in paper PMC4109024 (Nature communications, 2014).
“Also recorded” adds a separate entry of the source.

Assays:
[1] = system: CNGB3-MYC expressing HEK293T cells; assay: Biotin-z13 localization / endosome-escaping activity; type: cell-based; conditions: 37°C, 30 min, biotin-z13 in presence of HLAH-z13; Alexa 488-avidin
[2] = system: CNGB3-Myc transfected A431 cells; assay: Cell viability assay, CNGB3-positive A431 cells; type: cell-based; conditions: 37°C, 6 hours, ATP by CellTiter Glo; for Concentration above which cell viability was affected, CNGB3-positive A431: single peptide
Method in brief: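 CNGB3–MYC-transfected A431 cells, with untransfected CNGB3-negative A431 as control, grown in DME/F12 with 10% FCS. Cells were exposed to single peptides or the two-peptide combination at a range of concentrations for 6 h at 37 °C. Peptide stocks were 100 μg/μl in DMSO, and a DMSO-only control was run at 0.01% final. Viability was read as ATP content by CellTiter Glo luminescence.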

[3] = system: CNGB3-MYC expressing HEK293T cells; assay: TUNEL apoptosis assay, CNGB3-MYC HEK293T cells; type: cell-based
Method in brief: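 HEK293T cells transfected with CNGB3–MYC were cultured for 20 h at 37 °C with one of these treatments: no peptide; targeting peptide, 100 μg/ml; pro-apoptotic peptide, 100 μg/ml; its conjugate, 100 μg/ml; endosome-escaping conjugate, 25 μg/ml; or conjugates at 100 plus 25 μg/ml. Stocks were 100 μg/μl in DMSO. Apoptosis was detected by immunoperoxidase TUNEL.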

[4] = system: human endometrial adenocarcinoma Ishikawa cells; assay: Phage binding/internalization to Ishikawa cells; type: cell-based; conditions: cloned phage, 37°C, 30 min; plaque forming assay; repeated three times
Method in brief: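 Phage clones came from a T7 library of linear 9-mer peptides. Each selection round had two steps: 1 h in vivo subtraction in female mouse peritoneum, then 30 min internalization into Ishikawa monolayers at 37 °C. Clones from three such rounds were each added to Ishikawa monolayers, or A431 controls, for 30 min at 37 °C. Internalized phage was counted by plaque assay, and binding was expressed as plaques recovered relative to phage added.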

[5] = system: Ishikawa cell surface proteins; assay: z13 affinity isolation of biotinylated Ishikawa cell surface proteins; type: binding, human; conditions: biotinylated Ishikawa lysate; z13 peptide 1 mg/ml elution; avidin blot
Method in brief: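 Ishikawa monolayers were surface-biotinylated with sulpho-NHS-LC-biotin (0.5 mg/ml in PBS, 30 min) and solubilized at 4 °C in TBS with 50 mM octyl-thio-glucoside and protease inhibitors. Lysate was precleared on agarose for 2 h at 4 °C, then bound to peptide-conjugated agarose. Elution used peptide at 1 mg/ml, with an irrelevant peptide as control. Eluates were analysed by SDS–PAGE, peroxidase-avidin blot and chemiluminescence.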

[6] = system: CNGB3-expressing A431 cells; assay: Inhibition of KLAK-z13 plus HLA-z13 cytotoxicity by z13 / palmitoyl-z13; type: cell-based; conditions: KLAK-z13 100 μg/ml + HLA-z13 25 μg/ml, 37 °C, 6 hours; average of triplicate; repeated three times

Sequence | Effect on biotin-z13 localization (endosome-escaping activity) [1] | Cell viability, CNGB3-positive A431 [2] | Concentration above which cell viability was affected, CNGB3-positive A431 [2] [µg/mL] | Apoptosis of CNGB3-expressing HEK293T cells, HLAH-z13 25 μg/ml ([3]; 25 μg/ml, 37°C, 20 hours, TUNEL) | Apoptosis of CNGB3-MYC transfected HEK293T cells, dKLAK-z13 alone ([3]; culture medium of transfected cells, concentration not given) | Binding strength to Ishikawa cells among phage clones [4] | Protein bound to z13 beads and eluted by z13 peptide [5] | Blocking of cytotoxicity of KLAK-z13 plus HLA-z13 [6]
HLAHLAHHLAHLAHHLAHVRRADNRPG [HLAH-z13] | diffuse cytoplasmic signals | cell viability was not affected except at high concentrations | > 50 | did not undergo apoptosis | – | – | – | –
KLAKLAKKLAKLAKKLAKVRRADNRPG [dKLAK-z13] | – | cell viability was not affected except at high concentrations | > 200 | – | apoptosis was not induced; also recorded: did not induce apoptosis | – | – | –
VRRADNRPG [z13] | – | cell viability was not affected | – | – | – | the strongest binder | single 68 kDa protein | blocked
